Key:
Type in all cases: functional
Jurkat [1] = test: Photocytotoxicity against human Jurkat cells assessed as growth inhibition at 2.5 J/cm'2 irradiation for 30 mins followed by drug treated for 72 hrs by MTT assay; conditions: light or radiation study
Method in brief: (§1)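 Cells seeded at 5 × 10³ per well and pre-incubated 24 h. Drug dilutions in HBSS (pH 7.2, from DMSO stock) added for 30 min at 37 °C, then UV-A irradiation at the stated dose. Drug solution then replaced with culture medium and plates incubated 72 h. Viability by MTT; GI50 from concentration series.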

Jurkat [2] = test: Photocytotoxicity against human Jurkat cells assessed as growth inhibition at 1.25 J/cm'2 irradiation for 30 mins followed by drug treated for 72 hrs by MTT assay; conditions: light or radiation study; method in brief: as §1
HL-60 [3] = test: Photocytotoxicity against human HL60 cells assessed as growth inhibition at 2.5 J/cm'2 irradiation for 30 mins followed by drug treated for 72 hrs by MTT assay; conditions: HL-60, light or radiation study; method in brief: as §1
HL-60 [4] = test: Photocytotoxicity against human HL60 cells assessed as growth inhibition at 1.25 J/cm'2 irradiation for 30 mins followed by drug treated for 72 hrs by MTT assay; conditions: HL-60, light or radiation study; method in brief: as §1
MCF7 [5] = test: Photocytotoxicity against human MCF7 cells assessed as growth inhibition at 3.75 J/cm'2 irradiation for 30 mins followed by drug treated for 72 hrs by MTT assay; conditions: MCF7, light or radiation study; method in brief: as §1
MCF7 [6] = test: Photocytotoxicity against human MCF7 cells assessed as growth inhibition at 2.5 J/cm'2 irradiation for 30 mins followed by drug treated for 72 hrs by MTT assay; conditions: MCF7, light or radiation study; method in brief: as §1
A549 [7] = test: Photocytotoxicity against human A549 cells assessed as growth inhibition at 3.75 J/cm'2 irradiation for 30 mins followed by drug treated for 72 hrs by MTT assay; conditions: A549, light or radiation study; method in brief: as §1
A549 [8] = test: Photocytotoxicity against human A549 cells assessed as growth inhibition at 2.5 J/cm'2 irradiation for 30 mins followed by drug treated for 72 hrs by MTT assay; conditions: A549, light or radiation study; method in brief: as §1
LoVo [9] = test: Photocytotoxicity against human LoVo cells assessed as growth inhibition at 3.75 J/cm'2 irradiation for 30 mins followed by drug treated for 72 hrs by MTT assay; conditions: light or radiation study; method in brief: as §1
LoVo [10] = test: Photocytotoxicity against human LoVo cells assessed as growth inhibition at 2.5 J/cm'2 irradiation for 30 mins followed by drug treated for 72 hrs by MTT assay; conditions: light or radiation study; method in brief: as §1
Jurkat [11] = test: Cytotoxicity against human Jurkat cells assessed as growth inhibition after 72 hrs by MTT assay
HL-60 [12] = test: Cytotoxicity against human HL60 cells assessed as growth inhibition after 72 hrs by MTT assay; conditions: HL-60, 72 h
A549 [13] = test: Cytotoxicity against human A549 cells assessed as growth inhibition after 72 hrs by MTT assay; conditions: A549, 72 h
Method in brief: (§2)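 Cells (5 × 10³ per well) pre-incubated 24 h at 37 °C, 5% CO₂, then exposed in the dark to serial concentrations diluted from DMSO stock into complete medium for 72 h at 37 °C. Viability read by MTT; GI50 derived. LoVo in Ham's F-12, MCF-7 and A-549 in DMEM, all with 10% FBS and penicillin/streptomycin.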

MCF7 [14] = test: Cytotoxicity against human MCF7 cells assessed as growth inhibition after 72 hrs by MTT assay; conditions: MCF7, 72 h; method in brief: as §2
LoVo [15] = test: Cytotoxicity against human LoVo cells assessed as growth inhibition after 72 hrs by MTT assay; method in brief: as §2

Row | SMILES | GI50 (Jurkat [1]) [µM] | GI50 (Jurkat [2]) [µM] | GI50 (HL-60 [3]) [µM] | GI50 (HL-60 [4]) [µM] | GI50 (MCF7 [5]) [µM] | GI50 (MCF7 [6]) [µM] | GI50 (A549 [7]) [µM] | GI50 (A549 [8]) [µM] | GI50 (LoVo [9]) [µM] | GI50 (LoVo [10]) [µM] | GI50 (Jurkat [11]) [µM] | GI50 (HL-60 [12]) [µM] | GI50 (A549 [13]) [µM] | GI50 (MCF7 [14]) [µM] | GI50 (LoVo [15]) [µM]
1 | O=c1[nH]c2c(cc1S(=O)(=O)c1ccccc1)CCc1c-2cnn1-c1cccc(Cl)c1 | > 20 | > 20 | > 20 | > 20 | > 20 | > 20 | 9.53 | 14.1 | > 20 | > 20 | 4.55 | > 20 | 6.41 | > 20 | > 20
2 | COc1ccc(-n2ncc3c2CCc2cc(S(=O)(=O)c4ccccc4)c(=O)n(C)c2-3)cc1 | 6.68 | > 20 | 7.65 | > 20 | > 20 | > 20 | > 20 | > 20 | > 20 | > 20 | – | – | – | – | –
3 | Cn1c2c(cc(S(=O)(=O)c3ccccc3)c1=O)CCc1c-2cnn1-c1ccccc1 | 6.99 | > 20 | > 20 | > 20 | > 20 | > 20 | > 20 | > 20 | > 20 | > 20 | – | – | – | – | –
4 | COc1ccc(-n2ncc3c2CCc2cc(S(=O)(=O)c4ccccc4)c(OCc4ccccc4)nc2-3)cc1 | > 20 | > 20 | 9.09 | > 20 | > 20 | > 20 | 5.74 | > 20 | 2.76 | > 20 | – | – | – | – | –
5 | CCOC(=O)c1cc2c(nc1OC)-c1cnn(-c3ccc(OC)cc3)c1CC2 | 6.43 | 9.93 | 4.69 | 7.71 | > 20 | > 20 | 4.67 | 6.99 | 4.3 | 5.81 | – | – | – | – | –
6 | O=c1[nH]c2c(cc1S(=O)(=O)c1ccccc1)CCc1c-2cnn1-c1ccccc1 | > 20 | > 20 | > 20 | > 20 | > 20 | > 20 | 14.1 | > 20 | > 20 | > 20 | 20 | > 20 | 10.8 | 11.5 | > 20
7 | Cn1c2c(cc(S(=O)(=O)c3ccccc3)c1=O)CCc1c-2cnn1-c1ccccc1Cl | 5.21 | > 20 | 4.82 | 11.5 | 12.6 | > 20 | 13 | > 20 | 13.1 | > 20 | – | – | – | – | –
8 | COc1ccc(-n2ncc3c2CCc2cc(S(=O)(=O)c4ccccc4)c(=O)[nH]c2-3)cc1 | – | – | – | – | – | – | – | – | – | – | > 20 | > 20 | 4.04 | 8.54 | > 20
9 | O=c1[nH]c2c(cc1S(=O)(=O)c1ccccc1)CCc1c-2cnn1-c1ccccc1Cl | 3.95 | 11.3 | 2.76 | – | 10.4 | 13 | 8.97 | 13.3 | 10.1 | > 20 | – | – | – | – | –
10 | Cn1c2c(cc(S(=O)(=O)c3ccccc3)c1=O)CCc1c-2cnn1-c1ccc(Cl)cc1 | 3.01 | > 20 | 2.88 | > 20 | > 20 | > 20 | > 20 | > 20 | 11.1 | > 20 | – | – | – | – | –
11 | CCOC(=O)c1cc2c(n(C)c1=O)-c1cnn(-c3ccc(Cl)cc3)c1CC2 | > 20 | > 20 | 7.67 | > 20 | > 20 | > 20 | > 20 | > 20 | > 20 | > 20 | – | – | – | – | –
12 | O=c1[nH]c2c(cc1S(=O)(=O)c1ccccc1)CCc1c-2cnn1Cc1ccccc1 | 6.88 | > 20 | 5.06 | > 20 | > 20 | > 20 | > 20 | > 20 | 14.5 | > 20 | – | – | – | – | –
13 | O=c1[nH]c2c(ccc3c2cnn3-c2ccc(Cl)cc2)cc1S(=O)(=O)c1ccccc1 | – | – | – | – | – | – | – | – | – | – | > 20 | > 20 | 1.46 | 9.26 | > 20
14 | COc1nc2c(cc1S(=O)(=O)c1ccccc1)CCc1c-2cnn1C | 12.7 | > 20 | 9.79 | > 20 | > 20 | > 20 | > 20 | > 20 | > 20 | > 20 | – | – | – | – | –
15 | Cn1c2c(cc(S(=O)(=O)c3ccccc3)c1=O)CCc1c-2cnn1Cc1ccccc1 | 5.67 | > 20 | 6.79 | > 20 | > 20 | > 20 | > 20 | > 20 | 13 | > 20 | – | – | – | – | –
16 | CCOC(=O)c1cc2c(nc1OC)-c1cnn(-c3ccc(Cl)cc3)c1CC2 | 1.81 | 4.47 | 1.71 | 5.38 | > 20 | > 20 | 2.3 | 3.68 | 1.13 | 2.79 | – | – | – | – | –
17 | COc1ccc(-n2ncc3c2CCc2cc(S(=O)(=O)c4ccccc4)c(=O)n(Cc4ccccc4)c2-3)cc1 | > 20 | > 20 | > 20 | > 20 | > 20 | > 20 | > 20 | > 20 | 4.12 | > 20 | – | – | – | – | –
18 | O=c1ccc2ccc3occc3c2o1 [ANGELICIN] | 1 | – | 1.2 | – | 1.5 | 4.42 | – | – | 1.11 | 4 | – | – | – | – | –
19 | O=c1[nH]c2c(cc1S(=O)(=O)c1ccccc1)CCc1c-2cnn1-c1ccc(Cl)cc1 | – | – | – | – | – | – | – | – | – | – | > 20 | > 20 | 6.25 | 11.2 | > 20

Source: ChEMBL document CHEMBL3616466, “Pyrazolo[3,4-h]quinolines promising photosensitizing agents in the treatment of cancer” (Eur J Med Chem, 2015)
